Assay results published in ChEMBL document CHEMBL4177702, “Design and synthesis of aminoester heterodimers containing flavone or chromone moieties as modulators of P-glycoprotein-based multidrug resistance (MDR)” (Bioorg Med Chem, 2018).
Activity calls are given as the source filed them. No cut-off for these calls is given here.

What was measured:
Assay type in all cases: cell-based
[1] = species: Homo sapiens; experiment: Inhibition of P-gp in human K562/Dox cells assessed as nuclear accumulation of pirarubicin at 10^-5 M by spectrofluorometric assay relative to control
[2] = (§1) Inhibition of P-gp in human K562/Dox cells assessed as increase in nuclear accumulation of pirarubicin by spectrofluorometric assay; details: read-out: I50
[3] = species: Homo sapiens; experiment: as §1
[4] = system: K562; experiment: Cytotoxicity against human K562 cells assessed as reduction in cell viability at 1 to 3 uM after 72 hrs by MTT assay; details: k562, 72 h
Method in brief: (§2)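 Exponentially growing cells (3×10^5 cells/mL) seeded at 10^4 cells/well and exposed to compound at 1.0 and 3.0 μM (diluted from 10^-2 M DMSO stocks in complete medium) for 72 h at 37 °C, 5% CO2. MTT added for 3 h, formazan dissolved in acidified isopropanol, absorbance at 570 nm. Toxicity expressed as proliferation relative to untreated control (100%).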

[5] = Cytotoxicity against human K562/Dox cells assessed as reduction in cell viability at 1 to 3 uM after 72 hrs by MTT assay; method in brief: as §2

Compound | IC50 [2] [nM] | Efficacy [1] [%] | further results
COc1cc(/C=C/C(=O)OCCCN(C)CCCOC(=O)c2cc(=O)c3c(OC)cccc3o2)cc(OC)c1OC |  | 4 to 30 | 
COc1cc(/C=C/C(=O)OCCCN(C)CCCOC(=O)COc2ccc(-c3cc(=O)c4c(O)cc(O)cc4o3)cc2)cc(OC)c1OC |  | 4 to 30 | 
COc1cc(/C=C/C(=O)OCCOCCN(C)CCOCCOC(=O)c2cc(=O)c3c(O)cc(O)cc3o2)cc(OC)c1OC |  |  | I50 [3]: inactive
COc1cc(OC)c2c(=O)cc(C(=O)OCCCN(C)CCCOC(=O)/C=C/c3cc(OC)c(OC)c(OC)c3)oc2c1 |  | 4 to 30 | 
COc1cc(/C=C/C(=O)OCCOCCNCCOCCOC(=O)COc2ccc(-c3cc(=O)c4ccccc4o3)cc2)cc(OC)c1OC |  |  | Activity [4]: Non-Toxic; Activity [5]: Non-Toxic
COc1cc(/C=C/C(=O)OCCCN(C)CCCOC(=O)c2cc(=O)c3c(O)cccc3o2)cc(OC)c1OC |  | 4 to 30 | 
COc1cc(/C=C/C(=O)OCCCN(C)CCCOC(=O)c2cc(=O)c3c(O)cc(O)cc3o2)cc(OC)c1OC |  | 4 to 30 | Activity [4]: Non-Toxic; Activity [5]: Non-Toxic

Continued, in another order:

IC50 [2] [nM] | Compound | Efficacy [1] [%] | further results
3500 | COc1cc(/C=C/C(=O)OCCCCCN(C)CCCCCOC(=O)c2cc(=O)c3c(OC)cccc3o2)cc(OC)c1OC |  | 
1230 | COc1cc(/C=C/C(=O)OCCOCCN(C)CCOCCOC(=O)COc2ccc(-c3cc(=O)c4ccccc4o3)cc2)cc(OC)c1OC |  | Activity [4]: Non-Toxic; Activity [5]: Non-Toxic
960 | COc1cc(/C=C/C(=O)OCCCCCN(C)CCCCCOC(=O)COc2ccc(-c3cc(=O)c4c(O)cc(O)cc4o3)cc2)cc(OC)c1OC |  | 
2430 | COc1cc(/C=C/C(=O)OCCCCCN(C)CCCCCOC(=O)c2cc(=O)c3c(O)cc(O)cc3o2)cc(OC)c1OC |  | 
340 | COc1cc(/C=C/C(=O)OCCCCCN(C)CCCCCOC(=O)COc2ccc(-c3cc(=O)c4ccccc4o3)cc2)cc(OC)c1OC |  | Activity [4]: Non-Toxic; Activity [5]: Non-Toxic
430 | COc1cc(/C=C/C(=O)OCCCCCN(CCCCCOC(=O)COc2ccc(-c3cc(=O)c4ccccc4o3)cc2)Cc2ccccc2)cc(OC)c1OC |  | 
350 | COc1cc(/C=C/C(=O)OCCCCCN(C)CCCCCOC(=O)c2cc(=O)c3c(O)cccc3o2)cc(OC)c1OC |  | 
1320 | COc1cc(/C=C/C(=O)OCCCCCNCCCCCOC(=O)COc2ccc(-c3cc(=O)c4ccccc4o3)cc2)cc(OC)c1OC |  | 
1320 | COc1cc(OC)c2c(=O)cc(C(=O)OCCCCCN(C)CCCCCOC(=O)/C=C/c3cc(OC)c(OC)c(OC)c3)oc2c1 |  | 
